Laboratory results as given in PMC7707623 (Journal of Medicinal Chemistry, 2020).

Legend:
[1] = test system: murine SCLC cell line 319N1; experiment: Cytotoxicity assay; type: cell-based, mouse
Procedure, shortened: (§1)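 Murine SCLC cells were allowed to attach overnight, then given test compound as a 10-point log-dilution series. Viability was read by CellTiter-Glo luminescence at 72 h, with the reagent diluted 1:1 in PBS/1% Triton-X. Signals were normalized to DMSO-treated cells and IC50 values came from curve fitting (n = 2 technical replicates). Fold values are ratios of these IC50s.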

[2] = test system: yeast cells (Sec14); details: through inhibition of Sec14; cited from earlier work
[3] = test system: three independent murine SCLC (mSCLC) cell lines; experiment: Cytotoxicity against three murine SCLC cell lines; type: cell-based; details: Mus musculus, read-out: average EC50
Procedure, shortened: as §1

[4] = test system: human SCLC cell lines, H889, H2107, and H128; experiment: Dose response against human SCLC cell lines; type: cell-based
[5] = target: T1, p50 (β-tubulin) in 518T2 murine SCLC cells (Mus musculus, UniProt P99024); experiment: Cell-based competition with alkyne probe 24; type: binding; details: probe 24 at 5 μM, pre-treatment with increasing concentrations
[6] = target: T1, p50 (β-tubulin) in 518T2 murine SCLC cells; type: binding; details: 50 nM to 50 μM, 1.5 h, Alexa Fluor 532 azide
Procedure, shortened: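 518T2 cells were plated at 1 million per well in DMEM with 5% FBS. Next day the alkyne probe in DMSO was added at 50 nM to 50 μM for 1.5 h at 37 °C, 5% CO2. Cells were PBS-washed and lysed in 1% SDS buffer (50 mM HEPES pH 7.4, 10 mM KCl, 2 mM MgCl2, benzonase). Lysates were copper-clicked to 25 μM Alexa Fluor 532 azide, run on SDS-PAGE and imaged by in-gel fluorescence.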

[7] = test system: 319N1-M2KO resistant clones A–E; experiment: Cytotoxicity against sulfonamide 27-resistant clones; type: cell-based, mouse; details: for IC50 fold change, resistant clones versus parental: all five clones A–E
[8] = test system: 518T2-Tubb5^T238A cells; experiment: Dose response in Tubb5 T238A edited cells; type: cell-based, mouse; details: 518T2-Tubb5^T238A versus 518T2
[9] = test system: 518T2 cells; experiment: Cell cycle analysis by flow cytometry; type: cell-based, mouse; details: 300 nM, 24 h
[10] = target: human recombinant β3 tubulin (Homo sapiens, UniProt Q13509); experiment: Microtubule dynamics assay, recombinant β3 tubulin; type: biochemical
Procedure, shortened: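 Human αβ-tubulin (TUBA1B with TUBB3, C-terminal His-tag removed by TEV) was expressed in Tni insect cells and purified by Ni-affinity and anion exchange. Compound was added at 1, 5 or 10 μM versus DMSO; kymograph growth rates were taken from 71–119 microtubules over two trials.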

[11] = test system: bovine brain tubulin; experiment: Microtubule dynamics assay, brain tubulin; type: biochemical

For `COc1cccc(N2CCN(C(=O)c3ccc(Cl)c([N+](=O)[O-])c3)CC2)c1` [Compound 3, (4-Chloro-3-nitrophenyl)(4-(3-methoxyphenyl)piperazin-1-yl)methanone], which “fold more potent than benzamide 1” value ([1]; 319N1) is on record?
The value was about 3 fold.

For `O=C(c1ccc(Cl)c([N+](=O)[O-])c1)N1CCN(c2ccccc2)CC1` [Compound 1], which “toxicity to yeast cells” value [2] is on record?
Its value is “toxic to yeast cells”.

What about the EC50 [3] of the same compound?
The EC50 was 3210 ± 600 nM.

What about the “sensitivity of human SCLC cell lines” value [4] of the same compound?
The value was “exhibited sensitivity”.

With `CC[C@]1(O)C[C@H]2CN(CCc3c([nH]c4ccccc34)[C@@](C(=O)OC)(c3cc4c(cc3OC)N(C=O)[C@H]3[C@@](O)(C(=O)OC)[C@H](OC(C)=O)[C@]5(CC)C=CCN6CC[C@]43[C@@H]65)C2)C1` [vincristine, reference compound] as the compound, how does the “competition with probe 24 for p50, in words” value [5] read?
Its value is “no such probe competition was observed”.

For `O=C(c1cccc([N+](=O)[O-])c1)N1CCN(c2ccccc2)CC1` [Compound 29], which “antiproliferative activity in words” value ([1]; 319N1) is on record?
Its value is “complete eradication of antiproliferative activity”.

With `C#CCOc1cccc(N2CCN(C(=O)c3ccc(C)c([N+](=O)[O-])c3)CC2)c1` [Compound 25, (4-Methyl-3-nitrophenyl)(4-(3-(prop-2-yn-1-yloxy)phenyl)piperazin-1-yl)methanone] as the compound, how does the “fold less active compared to 24” value ([1]; 319N1) read?
The value was 10 fold.

And the “covalent modification of 50 kDa protein (p50), in-gel fluorescence” value [6]?
The value was “not observed”.

With `O=C(c1ccc(Cl)c([N+](=O)[O-])c1)N1CCN(c2ccccc2F)CC1` [Compound 12] as the compound, how does the “fold less active than parent benzamide 1” value ([1]; 319N1) read?
The value was 2 fold.

Which “cross-resistance of 27-resistant clones, in words” value ([7]; clones A–E) does the source give for `COc1cc([C@@H]2c3cc4c(cc3[C@@H](O[C@@H]3O[C@@H]5CO[C@@H](C)O[C@H]5[C@H](O)[C@H]3O)[C@H]3COC(=O)[C@H]23)OCO4)cc(OC)c1O` [etoposide, reference compound] here?
The value was “not cross-resistant”.

What does the source list for “(4-Bromo-3-nitrophenyl)(4-(5-chloro-2-methylphenyl)piperazin-1-yl)methanone [Compound 21]”?
EC50 ([1]; 319N1 mSCLC cells, quoted in running text): 55 nM; compound resistance compared to parental 518T2 cells [8]: Compound resistance to analog 21 was confirmed; cell cycle effect [9]: induced G2/M cell cycle arrest; effect on in vitro microtubule growth rate of β3 tubulin, in words ([10]; up to 10 μM): failed to impair; effect on growth of brain tubulin, in words ([11]; 1 μM): dramatically affected the growth; reduction of growth of bovine brain microtubules ([11]; 10:1 (tubulin/compound) ratio, compared to control): approximately 80%

Which EC50 ([1]; Mus musculus, 319N1) does the source give for `Cc1ccc(Cl)cc1N1CCN(C(=O)c2ccc(I)c([N+](=O)[O-])c2)CC1` [Compound 22, (4-(5-Chloro-2-methylphenyl)piperazin-1-yl)(4-iodo-3-nitrophenyl)methanone] here?
Its EC50 is 51 nM.

For `Cc1ccc(Cl)cc1N1CCN(C(=O)c2ccc(OC(F)(F)F)c([N+](=O)[O-])c2)CC1` [Compound 23, (4-(5-Chloro-2-methylphenyl)piperazin-1-yl)(3-nitro-4-(trifluoromethoxy)phenyl)methan-one], which EC50 ([1]; Mus musculus, 319N1) is on record?
The EC50 was 20 nM.

With `Cc1cccc(N2CCN(C(=O)c3ccc(Cl)c([N+](=O)[O-])c3)CC2)c1` [Compound 4, (4-Chloro-3-nitrophenyl)(4-(m-tolyl)piperazin-1-yl)methanone] as the compound, how does the “fold more potent than benzamide 1” value ([1]; 319N1) read?
Its value is about 3 fold.

With `C#CCOc1cccc(N2CCN(C(=O)c3ccc(Cl)c([N+](=O)[O-])c3)CC2)c1` [Compound 24, (4-Chloro-3-nitrophenyl)(4-(3-(prop-2-yn-1-yloxy)phenyl)piperazin-1-yl)methanone] as the compound, how does the “covalent modification of 50 kDa protein (p50), in-gel fluorescence” value [6] read?
The value was “covalently modified”.

For `Cc1ccc(Cl)cc1N1CCN(C(=O)c2ccc(Cl)c([N+](=O)[O-])c2)CC1` [Compound 10, (4-(5-Chloro-2-methylphenyl)piperazin-1-yl)(4-chloro-3-nitrophenyl)methanone], which EC50 ([1]; Mus musculus, 319N1) is on record?
The EC50 was 182 nM.

What about the “IC50 fold change, resistant clones versus parental” value [7] of the same compound?
Its value is over 2.5 fold.

For `O=C(c1ccc(Cl)c([N+](=O)[O-])c1)N1CCN(c2ccccc2Cl)CC1` [Compound 2, (4-Chloro-3-nitrophenyl)(4-(2-chlorophenyl)piperazin-1-yl)methanone], which “antiproliferative activity in words” value ([1]; 319N1) is on record?
Its value is “slightly improved potency”.

Which cell cycle effect [9] does the source give for `COc1cc2c(c(OC)c1OC)-c1ccc(OC)c(=O)cc1[C@@H](NC(C)=O)CC2` [colchicine, reference compound] here?
The cell cycle effect was “induced G2/M cell cycle arrest”.

For `Cc1ccc(Cl)cc1N1CCN(C(=O)c2ccc(F)c([N+](=O)[O-])c2)CC1` [Compound 20, (4-(5-Chloro-2-methylphenyl)piperazin-1-yl)(4-fluoro-3-nitrophenyl)methanone], which EC50 ([1]; Mus musculus, 319N1) is on record?
The EC50 was 818 nM.

Which “competition with probe 24 for p50, in words” value [5] does the source give for `COC(=O)c1c(C)oc2ccc(NS(=O)(=O)c3ccc(Cl)c([N+](=O)[O-])c3)cc12` [Compound 27] here?
The value was “displaced probe 24 from p50 in a dose-responsive manner”.

And the “IC50 fold change, resistant clones versus parental” value [7]?
Its value is over 2 fold.

For `COc1cc(OC)cc(N2CCN(C(=O)c3ccc(C=O)c([N+](=O)[O-])c3)CC2)c1` [Compound 26, 4-(4-(3,5-Dimethoxyphenyl)piperazine-1-carbonyl)-2-nitrobenzaldehyde], which EC50 ([1]; Mus musculus, 319N1) is on record?
The EC50 was 127 nM.

What about the “effect on dynamics of β3 tubulin microtubules, in words” value ([10]; 1, 5 and 10 μM) of the same compound?
The value was “dose-dependently altered the dynamics”.

And the “effect on growth of microtubules of bovine brain tubulin, in words” value ([11]; 0.5 μM (SI Figure 5C))?
The value was “potently reduced the growth”.

With `O=C(c1ccc(Cl)cc1)N1CCN(c2ccccc2)CC1` [Compound 28] as the compound, how does the “antiproliferative activity in words” value ([1]; 319N1) read?
Its value is “complete eradication of antiproliferative activity”.
